ABCB6 inh 2 – blocks the human ABCB6 transporter. K562-ABCB6 porphyrin accumulation, flow cytometry, 1 h; active compounds read low. fluorescence ratio to DMSO, % at 10 µM. AID 602162. 0.19% of 360,000 active. Q9NP58;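 active means fluorescence ratio to DMSO below 75%, the collection mean minus 3 SD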;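 further: signal is porphyrin accumulated inside mitochondria; 100% equals median channel fluorescence of DMSO control wells; lower ratio means ABCB6 inhibition with less porphyrin fluorescence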
Arrestin-AP2 inh – inhibitors of human beta-arrestin and AP2 interaction; 0.31% of 340,000 active; inhibition, % at 10 µM; FITC-arrestin peptide / GST-AP2 beads, flow cytometry; AP2 beta2 appendage carries R879A mutation; AID 504490;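 active means inhibition above a set limit, near 3 SD of compounds lacking own fluorescence, cut at about 54% in these data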;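 further: plate controls were DMSO wells for no effect and 5 µM unlabelled arrestin peptide for full effect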
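Test system: GST-tagged AP2 beta2-adaptin appendage (R879A) on 4 µm glutathione beads; also added: fluorescein-tagged arrestin peptide at 50 nM final; timing: 12 min plus 1 h, RT; signal: flow cytometry, FL1 (488/535 nm); read-out: percent drop in bead-associated FITC signal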
hiPSC survival – enhancers of human iPSC single-cell survival. hiPSC single-cell survival, ATPlite luminescence; 100% = ROCK inhibitor wells, 0% = DMSO. survival enhancement, % at 20 µM. 0.044% of 360,000 active; in the data active means survival enhancement above about 18%;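 further: cells exposed to compounds for 16 hours before the ATP read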
PG9 binder – PG9 antibody binding by small molecule | TR-FRET gp120-PG9 antibody binding | inhibition, % at 6.7 µM | 0.43% of 360,000 active; in the data active means inhibition above about 8.5%
Arr-AP2 CP1 – blocks beta-arrestin peptide binding to human AP2; 2% of 1,300 active; shares compounds with Arrestin-AP2 inh; inhibition, % at 10 µM; AID 504908; GST-AP2 beads, FITC arrestin peptide binding, flow cytometry; GST-fused beta2-adaptin appendage, R879A mutant;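 active means inhibition above a set limit, roughly 3 SD of non-fluorescent compound noise, cut at about 38% in these data; inactive means inhibition at or below that limit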;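 further: loss of bead fluorescence from 50 nM FITC arrestin peptide bound to appendage; 0% = negative control wells and 100% = excess unlabelled arrestin peptide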
GST-FITC bead – disrupts GST binding to glutathione beads, arrestin-AP2 artifact; shares compounds with Arrestin-AP2 inh; inhibition, % at 10 µM; GST-fluorescein binding to GSH beads, fluorescence, counter-screen; 2% of 1,300 active;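 active means inhibition above 50%, about 3 SD of the inhibition seen with non-fluorescent compounds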;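 further: fluorescein maleimide labelled GST captured on 4 micron glutathione beads; higher means more loss of bead fluorescence from quenching or blocked binding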
* hit, by the source's call; . = no result given. An excerpt weighted towards active compounds, which were near 0.89% of everything screened.

SMILES | ABCB6 inh 2 | Arrestin-AP2 inh | hiPSC survival | PG9 binder | Arr-AP2 CP1 | GST-FITC bead
Cn1c(N)c(C(=O)COC(=O)c2ccc(Br)o2)c(=O)n(C)c1=O | 100 | 13 | 0 | 1 | 1 | 0
CCc1ccc(OCC(=O)NNCC(=O)Nc2ccc(OC)cc2)cc1 | 97 | 58* | 0 | 0 | -4 | -8
CCOc1cccc(-c2cc(=O)[nH][nH]2)c1 | 96 | 74* | 0 | -2 | -4 | -5
CC1CCN(c2nc(N3CCCCC3)nc(N3CCCCC3)n2)CC1 | 99 | 3 | -1 | -1 | . | .
COc1ccc(S(=O)(=O)Nc2ccc(S(=O)(=O)Nc3cc(C)nc(C)n3)cc2)cc1OC | 100 | 6 | 0 | 0 | . | .
COc1cccc(CNc2ccc3[nH]c(=O)[nH]c3c2)c1OCc1ccc(F)cc1 | 96 | 55* | 0 | -3 | 18 | 13
COc1ccc(NC(=O)/C(=C\c2cc(OC)c(OC)cc2[N+](=O)[O-])NC(=O)c2ccccc2)cc1 | 118 | 60* | -3 | -1 | 0 | -10
COC(=O)C1=C(C)N(Cc2ccc(C(F)(F)F)cc2)C(=NCc2ccccc2)NC1c1cccc(Cl)c1 (stereo not given) | . | . | . | 1 | . | .
CC(C)(C)NC(=O)C1Cc2ccccc2CN1C(=O)Nc1ccccc1Cl (stereo not given) | 99 | 83* | 10 | 1 | 3 | 0
CC(C)NC(=O)N(C)C[C@H]1OCc2cn(nn2)CCCC(=O)N([C@H](C)CO)C[C@@H]1C | . | . | . | 0 | . | .
O=C(COc1ccccc1Br)NC(=O)NC1CCCC1 | 100 | 56* | 0 | 0 | -7 | -8
COc1cccc(CN(C)C(=O)[C@@H](Cc2ccccc2)NC(=O)[C@H]2O[C@@H](n3ccc(=O)[nH]c3=O)[C@H](O)[C@@H]2O)c1 | . | . | . | -1 | . | .
O=C(Cc1ccccc1)NCCSCc1ccco1 | 105 | -5 | 2 | 1 | . | .
COc1ccc2c3c(cccc13)N(C)N=C2C | 95 | 62* | 1 | -16 | 33 | 11
COc1ccc2nc(SCC(C)=O)c(C#N)cc2c1 | 122 | 6 | -3 | -12 | . | .
Cc1cccc2cc(/C=C3\N=C(c4ccccc4)OC3=O)c(N3CCOCC3)nc12 | 90 | 67* | 3 | 0 | 14 | 23
O=S(=O)(NCCOc1ccccc1F)c1ccc(Cl)cc1F | 98 | 60* | -1 | -1 | -3 | -10
O=S1(=O)CCSC[C@@H](CN2CCN(c3ccccc3)CC2)N1 | . | . | . | -1 | . | .
CC(=O)Nc1ccc(-c2cc(-c3ccccc3)nc(-c3ccccc3)n2)cc1 | 97 | 16 | -2 | 0 | . | .
CCOC(=O)c1cnc2ccccc2c1NCCO | 95 | 5 | 8 | 1 | . | .
O=C(N/N=C/c1cccc([N+](=O)[O-])c1)c1cc2ccccc2o1 | 100 | 107* | 0 | -2 | 2 | -1
O=C(c1ccccc1)N1CCC2CCN(S(=O)(=O)c3ccccc3)CC21 (stereo not given) | . | . | . | 2 | . | .
CCN(CC(=O)Nc1c(F)cccc1F)C(=O)CCNS(=O)(=O)c1ccc(C)c(C)c1 | 99 | 58* | 0 | 2 | -4 | 0
O=c1cc(CO)[nH]cc1OCc1ccccc1 | 99 | 61* | 0 | 0 | -5 | -5
Cc1cc(C)cc(NC(=O)Nc2cnccn2)c1 | 100 | 8 | 0 | -3 | -7 | 0
SMILES | ABCB6 inh 2 | Arrestin-AP2 inh | hiPSC survival | PG9 binder | Arr-AP2 CP1 | GST-FITC bead
COc1ccc(C(=O)NC(=S)Nc2ccc(S(=O)(=O)Nc3cc(OC)nc(OC)n3)cc2)cc1 | 97 | 56* | 1 | 0 | -2 | -3
COc1ccc(NC(=O)N(C)C[C@H]2OCc3cnnn3CCCC(=O)N([C@H](C)CO)C[C@@H]2C)c(OC)c1 | . | . | . | -4 | . | .
CCOC(=O)C1=CCN(S(=O)(=O)c2ccc([N+](=O)[O-])cc2)C1c1ccc(C)cc1 (stereo not given) | . | . | . | -3 | . | .
CC1Cc2ccccc2N1C(=O)C(C)n1cc(C(F)(F)F)cc(Cl)c1=O (stereo not given) | 100 | 69* | 0 | -1 | -8 | -8
Cc1cccc(OC(C)C(=O)Nc2ccc3c(c2)OCCO3)c1 (stereo not given) | 93 | -13 | -2 | 1 | -3 | -11
Cc1cc(SC(C)C(=O)O)nc2ccccc12 (stereo not given) | 97 | -18 | 2 | 8 | . | .
CCc1ccc(CN(C)C(=O)c2cc(S(=O)(=O)N3CCOCC3)ccc2N2CCCC2)cc1 | 93 | -4 | 0 | -1 | -15 | -4
Cc1cc(NC(=O)c2cc(-c3ccccn3)nc3ccccc23)no1 | 91 | 5 | 4 | 1 | . | .
Cc1[nH]c2ccccc2c1CC(=O)Nc1ccc(Nc2cccnc2)c(-c2ccc(C(C)(C)C)cc2)c1 | . | . | . | -1 | . | .
O=S(=O)(NCc1ccc2c(c1)OCO2)c1ccc(Cl)s1 | 100 | 105* | 0 | -2 | 7 | -4
Cc1ccc(N2C(=N)/C(=C3/Nc4ccccc4S3)C(c3ccccc3)C2=O)cc1 (stereo not given) | 111 | 56* | -3 | 0 | 1 | -3
O=C(Nc1ccccc1)Nc1cnccn1 | 99 | 40 | 0 | -3 | -5 | -7
O=C(CS(=O)(=O)c1ccccc1)Nc1ccc(N2CCOCC2)cc1 | 102 | 60* | 1 | 0 | -6 | -3
O=C(Nc1cc(C(F)(F)F)ccc1N1CCOCC1)C1=COCCO1 | 98 | 55* | 0 | 0 | 1 | -6
C/C(N)=C(/C#N)C(=O)CSc1nc2ccccc2c(=O)n1-c1ccccc1C | 99 | 2 | -2 | -2 | . | .
O=C(Nc1cc([N+](=O)[O-])ccc1Cl)c1ccc2c(c1)OCO2 | 94 | 89* | -2 | 0 | -10 | 3
CCn1c(=O)n(CC)c2cc(N3CCCC3)c(NC(=O)c3cccc(C)c3)cc21 | 96 | 64* | 0 | -2 | 9 | 7
CCOc1ccc(C(C(=O)NC2CCCCC2)N(C(=O)c2ccco2)c2ccc(-n3cnnn3)c(C)c2)cc1 (stereo not given) | 99 | 100* | 0 | 1 | -19 | -4
Cc1csc(NC(=O)c2ccc(Cn3nc(C)c(Br)c3C)o2)n1 | 82 | 58* | -1 | 0 | -15 | 3
N#Cc1ccc(OCCCN2CCC(C(O)(c3ccccc3)c3ccccc3)CC2)cc1 | . | . | . | -1 | . | .
COc1cccc(C2C(C(=O)c3cccs3)=C(O)C(=O)N2CCN2CCOCC2)c1 (stereo not given) | 102 | 12 | -1 | 0 | . | .
NC(=O)c1ncn([C@@H]2O[C@H](C(=O)N[C@H](Cc3ccccc3)C(=O)N3CCN(CC(=O)Nc4ccccn4)CC3)[C@@H](O)[C@H]2O)n1 | . | . | . | -1 | . | .
C[C@@H]1ON(C)[C@H]2C[C@H]3c4cc(-c5ccc(F)cc5)ccc4CCN3C[C@@H]12 | . | . | . | -2 | . | .
Nn1c(SCC(=O)N2CCN(S(=O)(=O)c3ccccc3)CC2)nnc1-c1cccs1 | 100 | 99* | 4 | 0 | -1 | -12
O=C(CCNC(=O)c1ccc(Br)cc1)NCc1ccccc1F | 98 | 55* | 0 | 0 | -6 | -1
O=C(NCc1nnc2c(C(F)(F)F)cc(Cl)cn12)c1cccs1 | 98 | 56* | 0 | 1 | 14 | -2
